Measured values gathered from unrelated publications.
Compare with care: the assays were run in different laboratories.
Target: Serine/threonine-protein kinase pim-3 (PIM3, Homo sapiens, UniProt Q86V86)

Compound	test	conditions	remaining binding
Cc1cnn2ncc(-c3ccnc(N(C)C)n3)c2c1	binding	1 µM	85%
CCCOc1ccc([C@@H]2[C@@H](C(=O)O)[C@H](c3ccc4c(c3)OCO4)CN2CC(=O)Nc2c(CC)cccc2CC)cc1	cell-free assay, competition with immobilised ligand	1 µM	95%
C[C@@H](c1ccc(-n2cnc3c(N)ncnc32)cc1)N1CCc2nn(C)c(Cc3ccccc3)c2C1=O	binding, competition with immobilised ligand	0.1 µM	90%
C[C@@H]1CCN(c2nccc(-c3cnn4ncccc34)n2)C1	binding	1 µM	92%
Nc1ncc2c(n1)-c1c([nH]c3ccc(C#CC4CC4)cc13)CCCC2	binding, competition with immobilised ligand	1 µM	76%
CC(C)(C)c1ccc(-c2nc(CBr)nn2-c2cccc(O)c2)cc1	cell-free assay, competition with immobilised ligand	10 µM	100%
Cc1nccc(COC(=O)N2C[C@@H]3[C@@H](CNC(=O)c4ccc5[nH]nnc5c4)[C@@H]3C2)n1	cell-free assay, competition with immobilised ligand	1 µM	97%
CN(C)c1nccc(-c2cnn3ncccc23)n1	binding	1 µM	56%
O=C(Nc1c[nH]nc1C(=O)NC1CCNCC1)c1cc(F)cc(F)c1	binding, competition with immobilised ligand	1 µM	88%
COc1cnc(Nc2cccc(S(N)(=O)=O)c2)nc1N1CCN(c2ccccc2)C(=O)C1	binding, competition with immobilised ligand	1 µM	100%
c1cnn2ncc(-c3ccnc(N4CCC45COC5)n3)c2c1	binding	1 µM	84%
CCN1CCN(Cc2ccc(C(=O)Nc3ccc(C)c(Oc4ccc5c(c4)CC(=O)N5)c3)cc2C(F)(F)F)CC1	binding, competition with immobilised ligand	1 µM	100%
N[C@H]1CCN(c2nccc(-c3cnn4ncccc34)n2)C1	binding	1 µM	79%
O=C(NCCCN1CCOCC1)c1ccc(Nc2nccc(-c3cc4ccccc4s3)n2)cc1	binding, competition with immobilised ligand	1 µM	91%
CO[C@@H](C)c1c(Nc2ccc([C@@H](N(C)C(=O)C3CCS(=O)(=O)CC3)C(F)(F)F)cc2)cnc2cc(Cl)nn12	cell-free assay, competition with immobilised ligand	1 µM	97%
C[C@@H]1CN(c2ccc3ncc(-c4ccc5[nH]nc(C6CC6)c5c4)n3n2)C[C@H](C)O1	binding, competition with immobilised ligand	50 nM	81%
C[C@H](c1cccc(C#N)c1)n1cc(Cl)cc(C(N)=O)c1=N	cell-free assay, competition with immobilised ligand	1 µM	100%
O=C(c1ccc(Nc2ncc(Cl)c(-c3cc4ccccc4s3)n2)cc1)N1CCC(N2CCCC2)CC1	binding, competition with immobilised ligand	1 µM	75%
N#CC1(c2ccccn2)CCN(Cc2cc(C(=O)N3CCCC3)c(=O)n3ccccc23)CC1	cell-free assay, competition with immobilised ligand	1 µM	99%
F[C@@H]1CCN(c2nccc(-c3cnn4ncccc34)n2)C1	binding	1 µM	100%
O=C1CCc2cc(Nc3cc(OC4CCOCC4)c([N+](=O)[O-])cc3Cl)ccc2N1	cell-free assay, competition with immobilised ligand	1 µM	100%
Cc1cnc(Nc2ccc(C(=O)N3CCC(N4CCCC4)CC3)cc2)nc1-c1cc2ccccc2s1	binding, competition with immobilised ligand	1 µM	60%
CC1CCCN1c1nccc(-c2cnn3ncccc23)n1 (stereo not drawn)	binding	1 µM	100%
C[C@@H]1CN(c2cc(-c3nn(C)c4ccc(OC5(C)CC5)cc34)ncn2)C[C@H](C)O1	cell-free assay, competition with immobilised ligand	1 µM	92%
